Laboratory results published in ChEMBL document CHEMBL4017446, “Discovery of (2-aminophenyl)methanol as a new molecular chaperone that rescues the localization of P123S mutant pendrin stably expressed in HEK293 cells” (Bioorg Med Chem, 2017).
The source made the active and inactive calls. The calls are words filed in the database; no cut-off is given here.

Key:
HEK293 [1] = test: Cytotoxicity against HEK293 cells harboring pendrin P123S mutant after 72 hrs by MTT assay; type: cell-based; conditions: Homo sapiens, HEK293, 72 h
How it was run: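 Stable P123S pendrin HEK293 cells were seeded at 5 × 10^4 cells/well and preincubated 12 h at 37 °C. Cells were then exposed to compound at various concentrations in RPMI-1640 for 72 h. Viability was measured by MTT, and IC50 was taken from semilogarithmic dose-response plots. Triplicate experiments.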

HEK293 [2] = test: Cytotoxicity against HEK293 cells harboring pendrin P123S mutant assessed as decrease in cell viability at 15 mM after 72 hrs by MTT assay; type: cell-based; conditions: human, hek293, 72 h, 15000 µM
[3] = test system: T1, Pendrin (Homo sapiens), O43511 [P123S]; test: Chaperone activity at recombinant human C-terminal FLAG-tagged pendrin P123S mutant expressed in HEK293 cells assessed as increase in localization of protein mutant in plasma membrane at 1 to 30 mM after 12 hrs by DAPI staining based immunofluorescence microscopic analysis; type: cell-based
T1 sequence (whole entry): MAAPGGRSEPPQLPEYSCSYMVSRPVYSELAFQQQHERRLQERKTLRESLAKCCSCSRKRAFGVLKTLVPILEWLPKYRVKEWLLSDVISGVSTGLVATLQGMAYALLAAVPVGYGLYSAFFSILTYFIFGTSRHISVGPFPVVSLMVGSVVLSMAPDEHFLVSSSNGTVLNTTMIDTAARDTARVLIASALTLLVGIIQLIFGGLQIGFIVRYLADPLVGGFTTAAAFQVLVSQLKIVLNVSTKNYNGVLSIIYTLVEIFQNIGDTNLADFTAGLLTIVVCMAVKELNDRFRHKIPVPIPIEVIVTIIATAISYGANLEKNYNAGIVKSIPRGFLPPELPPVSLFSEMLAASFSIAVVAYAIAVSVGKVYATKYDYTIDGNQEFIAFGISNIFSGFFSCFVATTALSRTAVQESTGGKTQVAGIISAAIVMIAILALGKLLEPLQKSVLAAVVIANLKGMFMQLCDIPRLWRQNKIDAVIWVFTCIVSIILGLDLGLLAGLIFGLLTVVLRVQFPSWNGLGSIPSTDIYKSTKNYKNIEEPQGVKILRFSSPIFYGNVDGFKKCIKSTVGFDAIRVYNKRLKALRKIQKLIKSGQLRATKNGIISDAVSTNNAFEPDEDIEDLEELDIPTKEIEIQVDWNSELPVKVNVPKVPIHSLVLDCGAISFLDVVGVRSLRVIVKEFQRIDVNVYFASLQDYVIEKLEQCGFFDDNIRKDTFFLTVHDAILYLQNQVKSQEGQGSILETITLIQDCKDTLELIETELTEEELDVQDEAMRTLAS
How it was run: (§1)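 Stable P123S pendrin HEK293 cells were screened in 96-well plates after 12 h exposure to compound or 0.1% DMSO. WT cells with vehicle served as positive control. Cells were anti-FLAG/DAPI immunostained, and about 100 cells per field across 100 fields were imaged by automated high-content analysis. The read-out was cytoplasmic fluorescence intensity in a 5-pixel band 2–7 pixels inside the cell outline.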

[4] = test system: T1, Pendrin (Homo sapiens), O43511 [P123S]; test: (§2) Chaperone activity at recombinant human C-terminal FLAG-tagged pendrin P123S mutant expressed in HEK293 cells assessed as intracellular localization of mutant protein in plasma membrane at 10 mM incubated for 12 hrs followed by compound washout measured after 6 hrs by DAPI staining based immunofluorescence microscopic analysis; type: cell-based
How it was run: (§3)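 Stable P123S pendrin HEK293 cells (5 × 10^4/well) were exposed to compound or 0.1% DMSO for 12 h, washed with PBS, then kept in fresh medium for 0, 6 or 12 h. They were then anti-FLAG/DAPI immunostained and imaged by confocal microscopy to follow pendrin distribution at the plasma membrane. Triplicate experiments.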

[5] = test system: T1, Pendrin (Homo sapiens), O43511 [P123S]; test: Chaperone activity at recombinant human C-terminal FLAG-tagged pendrin P123S mutant expressed in HEK293 cells assessed as increase in fluorescence intensity ratio of plasma membrane to cytoplasm measured after 12 hrs by DAPI staining based immunofluorescence microscopic method; type: cell-based
How it was run: (§4)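 Stable HEK293 line expressing FLAG-tagged P123S pendrin, grown in 10% FBS-RPMI-1640, treated 12 h with compound or vehicle (0.1% DMSO) in 35 mm dishes. Cells were fixed in 4% paraformaldehyde, stained with anti-FLAG primary antibody, Alexa Fluor 546 secondary and DAPI, and imaged by confocal microscopy. Mean intensities of 20 regions ([…]) in plasma membrane and cytoplasm gave the M/C ratio; 6–9 cells averaged.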

[6] = test system: T1, Pendrin (Homo sapiens), O43511 [P123S]; test: Chaperone activity at recombinant human C-terminal FLAG-tagged pendrin P123S mutant expressed in HEK293 cells assessed as fluorescence intensity ratio of plasma membrane to cytoplasm at 10 mM measured after 12 hrs by DAPI staining based immunofluorescence microscopic method; type: cell-based; how it was run: as §4
HEK293 [7] = test: Induction of HEK293 cell aggregation measured after 12 hrs by DAPI staining based immunofluorescence microscopic method; conditions: human, hek293, 12 h
How it was run: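 Stable P123S pendrin HEK293 cells were incubated with compound for 12 h in 35 mm dishes, then immunostained with anti-FLAG and DAPI. Cell aggregation was observed under a fluorescence microscope.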

[8] = test system: T1, Pendrin (Homo sapiens), O43511 [P123S]; test: Chaperone activity at recombinant human C-terminal FLAG-tagged pendrin P123S mutant expressed in HEK293 cells assessed as translocation of mutant protein from cytoplasm to plasma membrane at 3 mM measured after 12 hrs by DAPI staining based immunofluorescence microscopic analysis; type: cell-based
How it was run: (§5)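 HEK293 cells stably expressing FLAG-tagged P123S pendrin were incubated 12 h with compound or 0.1% DMSO in dishes. WT-pendrin cells given vehicle served as reference. Cells were fixed in paraformaldehyde, blocked in 1% BSA, stained with anti-FLAG/Alexa Fluor 546 secondary plus DAPI, and membrane versus cytoplasmic localization was judged by confocal imaging.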

[9] = test system: T1, Pendrin (Homo sapiens), O43511 [P123S]; test: as §2, with “12” for “6”; type: cell-based; how it was run: as §3
[10] = test system: T1, Pendrin (Homo sapiens), O43511 [P123S]; test: as §2, with “0.1” for “10”; type: cell-based; how it was run: as §3
[11] = test system: T1, Pendrin (Homo sapiens), O43511 [P123S]; test: Chaperone activity at recombinant human C-terminal FLAG-tagged pendrin P123S mutant expressed in HEK293 cells assessed as increase in localization of protein mutant in plasma membrane at 0.03 to 1 mM after 12 hrs by DAPI staining based immunofluorescence microscopic analysis; type: cell-based; how it was run: as §1
[12] = test system: T1, Pendrin (Homo sapiens), O43511 [P123S]; test: Chaperone activity at recombinant human C-terminal FLAG-tagged pendrin P123S mutant expressed in HEK293 cells assessed as translocation of mutant protein from cytoplasm to plasma membrane at 0.1 mM measured after 12 hrs by DAPI staining based immunofluorescence microscopic analysis; type: cell-based; how it was run: as §5
[13] = test system: T1, Pendrin (Homo sapiens), O43511 [P123S]; test: Potency index, ratio of compound effect to salicylate effect for chaperone activity at recombinant human C-terminal FLAG-tagged pendrin P123S mutant expressed in HEK293 cells assessed as translocation of mutant protein from cytoplasm to plasma membrane; type: cell-based
[14] = test system: T1, Pendrin (Homo sapiens), O43511 [P123S]; test: Chaperone activity at recombinant human C-terminal FLAG-tagged pendrin P123S mutant expressed in HEK293 cells assessed as fluorescence intensity ratio of plasma membrane to cytoplasm at 0.3 mM measured after 12 hrs by DAPI staining based immunofluorescence microscopic method; type: cell-based; how it was run: as §4
[15] = test system: T1, Pendrin (Homo sapiens), O43511 [P123S]; test: Chaperone activity at recombinant human C-terminal FLAG-tagged pendrin P123S mutant expressed in HEK293 cells assessed as fluorescence intensity ratio of plasma membrane to cytoplasm at 0.1 mM measured after 12 hrs by DAPI staining based immunofluorescence microscopic method; type: cell-based; how it was run: as §4
[16] = test system: T1, Pendrin (Homo sapiens), O43511 [P123S]; test: as §2, with “0.1” for “10”, “12” for “6”; type: cell-based; how it was run: as §3
[17] = test system: T1, Pendrin (Homo sapiens), O43511 [P123S]; test: Chaperone activity at recombinant human C-terminal FLAG-tagged pendrin P123S mutant expressed in HEK293 cells assessed as translocation of mutant protein from cytoplasm to plasma membrane at 1 to 10 mM measured after 12 hrs by DAPI staining based immunofluorescence microscopic analysis; type: cell-based; how it was run: as §5

Structure (SMILES): O=C(O)c1ccc(O)c(O)c1 [PROTOCATECHUIC ACID]
- IC50 (HEK293 [1]): > 15 mM
- Activity (HEK293 [2]): 37%
- Activity [3]: inactive

Structure (SMILES): Nc1cccc(CO)c1
- IC50 (HEK293 [1]): > 15 mM
- Activity (HEK293 [2]): 46.7%

Structure (SMILES): CC(=O)Oc1ccccc1C(=O)O [ASPIRIN]
- IC50 (HEK293 [1]): 10.2 mM
- Activity [3]: inactive

Structure (SMILES): O=C(O)c1ccccc1O [SALICYLIC ACID]
- IC50 (HEK293 [1]): > 15 mM
- Activity (HEK293 [2]): 4.2%
- Activity [4]: inactive
- Activity [5]: Dose-dependent effect
- Ratio [6]: 1

Structure (SMILES): Nc1ccc(O)c(C(=O)O)c1 [MESALAMINE]
- IC50 (HEK293 [1]): > 15 mM
- Activity (HEK293 [2]): 35.5%
- Activity [3]: inactive

Structure (SMILES): CC(O)CC(=O)O (stereo unspecified)
- IC50 (HEK293 [1]): > 15 mM
- Activity [3]: Active

Structure (SMILES): O=C(O)c1cccc(O)c1O [2,3-DIHYDROXYBENZOIC ACID]
- IC50 (HEK293 [1]): > 15 mM
- Activity (HEK293 [2]): 47.4%
- Activity [3]: inactive

Structure (SMILES): Nc1ccccc1C(=O)O [ANTHRANILIC ACID]
- IC50 (HEK293 [1]): > 15 mM
- Activity (HEK293 [2]): 46.9%
- Activity [3]: inactive

Structure (SMILES): OCCc1ccccc1O
- IC50 (HEK293 [1]): > 15 mM
- Activity (HEK293 [2]): 38.3%
- Activity [3]: Active
- Activity (HEK293 [7]): Toxic

Structure (SMILES): O=C(O)c1cc([N+](=O)[O-])ccc1O
- IC50 (HEK293 [1]): 5.3 mM
- Activity [4]: Active
- Activity [3]: Active
- Activity [8]: Active
- Activity [5]: Dose-dependent effect
- Ratio [6]: 1.3
- Activity [9]: Active

Structure (SMILES): O=C(O)c1cc(O)ccc1O [GENTISIC ACID]
- IC50 (HEK293 [1]): > 15 mM
- Activity (HEK293 [2]): 46.8%
- Activity [3]: inactive

Structure (SMILES): Nc1ccccc1CO [ISATOIC ANHYDRIDE]
- Activity [10]: Active
- Activity [11]: Active
- Activity [12]: Active
- Ratio [13]: 100
- Activity [5]: Dose-dependent effect
- Ratio [14]: 1.8
- Ratio [15]: 0.9
- Activity [16]: Active

Structure (SMILES): Nc1ccccc1CCO
- IC50 (HEK293 [1]): > 15 mM
- Activity (HEK293 [2]): 35.8%
- Activity [3]: inactive

Structure (SMILES): Nc1ccc(CO)cc1
- IC50 (HEK293 [1]): 12.7 mM

Structure (SMILES): OB(O)c1ccccc1O
- IC50 (HEK293 [1]): > 15 mM
- Activity (HEK293 [2]): 22.3%
- Activity [3]: Active
- Activity (HEK293 [7]): Toxic

Structure (SMILES): O=C(O)c1ccccc1S [THIOSALICYLIC ACID]
- IC50 (HEK293 [1]): 12.7 mM
- Activity [3]: inactive

Structure (SMILES): O=C(O)Cc1ccccc1O
- IC50 (HEK293 [1]): 12.1 mM
- Activity [3]: Active

Structure (SMILES): O=C(O)c1c(O)cccc1O
- IC50 (HEK293 [1]): 10.6 mM
- Activity [3]: inactive

Structure (SMILES): O=C(O)CC(=O)O [MALONIC ACID]
- IC50 (HEK293 [1]): 9.7 mM

Structure (SMILES): Cc1ccc(O)c(C(=O)O)c1
- IC50 (HEK293 [1]): 9.8 mM
- Activity [4]: Active
- Activity [5]: Dose-dependent effect
- Ratio [6]: 1.7
- Activity [17]: Active

Structure (SMILES): O=C(O)c1ccc([N+](=O)[O-])cc1O
- IC50 (HEK293 [1]): 12.5 mM
- Activity [3]: Active
- Activity (HEK293 [7]): Toxic

Structure (SMILES): OCc1ccccc1O [SALICYL ALCOHOL]
- IC50 (HEK293 [1]): > 15 mM
- Activity (HEK293 [2]): 25.3%
- Activity [3]: inactive
